The target of data set [1] is T1, wild-type CFTR (Homo sapiens, UniProt P13569). Description: cell-based plate reader assay of CFTR function. The note with it: for CFTR activation potency of synthesized analogs, comparison in words: Charts 1-3; for CFTR activation potency of commercial analogs, SAR summary in words: commercially available analogs of 1, Supporting Information Table 1.
Data set [2] concerns the target T1, wild-type CFTR. Description: short-circuit current measurement in CFTR-expressing FRT cells. The note with it: compared with maximal concentration of forskolin. It counts as cell-based. An outline of the steps: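 FRT cells expressing human wild-type CFTR on inserts in Ussing chambers. Basolateral HCO3−-buffered and apical half-Cl− solutions; basolateral membrane permeabilized with 250 μg/mL amphotericin B. Gassed with 95% O2/5% CO2 at 37 °C under voltage clamp. Sequence: low forskolin, cumulative test compound, maximal forskolin, then 10 μM CFTRinh-172. EC50 from concentration–response, n = 3.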

Data set [3] deals with TMEM16A. Description: TMEM16A plate reader assay in FRT cells expressing YFP. In kind it is cell-based. The note with it: 10 μM. The method, boiled down: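 FRT cells stably coexpressing TMEM16A and YFP-H148Q halide sensor, test compound at 10 μM. Activation was tested by iodide addition and inhibition by iodide plus ATP. Assay run like the CFTR plate assay: 2 s baseline, then 12 s after rapid iodide addition. The initial iodide influx rate from YFP quenching was taken as channel function. Representative of two to four experiment sets.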

For data set [4], the system named is cellular cAMP in FRT cells. Description: cAMP immunoassay in FRT cells. In kind it is cell-based, rat. The note with it: 10 μM, 10 min, without or with 90 nM forskolin.
Data set [5] has as its system non-TMEM16A calcium-activated chloride channel (CaCC) in HT-29 cells. Nature of the data set: non-TMEM16A CaCC plate reader assay in HT-29 cells expressing YFP. In kind it is cell-based. The note with it: 10 μM. An outline of the steps:
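HT-29 cells expressing cytoplasmic YFP halide sensor, test compound at 10 μM. Activation was tested by iodide addition and inhibition by iodide plus ATP, reading YFP fluorescence quenching from iodide influx. The initial rate of iodide influx was computed as a linear measure of non-TMEM16A CaCC function. Representative of two to four experiment sets.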

Data set [6] concerns FRT cells. Nature of the data set: Alamar Blue cytotoxicity assay. The note with it: 10 μM, 8 h. It counts as cell-based, rat.
Data set [7] is classed as in vitro ADME. The note with it: 5 μM, rat hepatic microsomes, NADPH.
For data set [8], the system named is tear fluid secretion in mice. Conditions: cited from earlier work.
For data set [9], the system named is tear volume in CF mice lacking functional CFTR. Description: tear fluid volume after single ocular delivery, CF mice. It counts as in vivo, mouse. Conditions: single ocular delivery 250 pmol.
Data set [10] concerns tear volume in wild-type mice. Nature of the data set: tear fluid volume after single ocular delivery, wild-type mice. In kind it is in vivo, mouse.
The test system of data set [11] is cytoplasmic calcium in FRT cells. Nature of the data set: cytoplasmic calcium by Fluo-4 fluorescence in FRT cells. It counts as cell-based, rat. Conditions: 10 μM, 5 min pretreatment.
For data set [12], the target named is CFTR in HBE cells (Homo sapiens, UniProt P13569). Nature of the data set: CFTR activation in HBE cells by short-circuit current. It counts as cell-based.
CFTR in HBE cells, sequence (P13569 whole entry): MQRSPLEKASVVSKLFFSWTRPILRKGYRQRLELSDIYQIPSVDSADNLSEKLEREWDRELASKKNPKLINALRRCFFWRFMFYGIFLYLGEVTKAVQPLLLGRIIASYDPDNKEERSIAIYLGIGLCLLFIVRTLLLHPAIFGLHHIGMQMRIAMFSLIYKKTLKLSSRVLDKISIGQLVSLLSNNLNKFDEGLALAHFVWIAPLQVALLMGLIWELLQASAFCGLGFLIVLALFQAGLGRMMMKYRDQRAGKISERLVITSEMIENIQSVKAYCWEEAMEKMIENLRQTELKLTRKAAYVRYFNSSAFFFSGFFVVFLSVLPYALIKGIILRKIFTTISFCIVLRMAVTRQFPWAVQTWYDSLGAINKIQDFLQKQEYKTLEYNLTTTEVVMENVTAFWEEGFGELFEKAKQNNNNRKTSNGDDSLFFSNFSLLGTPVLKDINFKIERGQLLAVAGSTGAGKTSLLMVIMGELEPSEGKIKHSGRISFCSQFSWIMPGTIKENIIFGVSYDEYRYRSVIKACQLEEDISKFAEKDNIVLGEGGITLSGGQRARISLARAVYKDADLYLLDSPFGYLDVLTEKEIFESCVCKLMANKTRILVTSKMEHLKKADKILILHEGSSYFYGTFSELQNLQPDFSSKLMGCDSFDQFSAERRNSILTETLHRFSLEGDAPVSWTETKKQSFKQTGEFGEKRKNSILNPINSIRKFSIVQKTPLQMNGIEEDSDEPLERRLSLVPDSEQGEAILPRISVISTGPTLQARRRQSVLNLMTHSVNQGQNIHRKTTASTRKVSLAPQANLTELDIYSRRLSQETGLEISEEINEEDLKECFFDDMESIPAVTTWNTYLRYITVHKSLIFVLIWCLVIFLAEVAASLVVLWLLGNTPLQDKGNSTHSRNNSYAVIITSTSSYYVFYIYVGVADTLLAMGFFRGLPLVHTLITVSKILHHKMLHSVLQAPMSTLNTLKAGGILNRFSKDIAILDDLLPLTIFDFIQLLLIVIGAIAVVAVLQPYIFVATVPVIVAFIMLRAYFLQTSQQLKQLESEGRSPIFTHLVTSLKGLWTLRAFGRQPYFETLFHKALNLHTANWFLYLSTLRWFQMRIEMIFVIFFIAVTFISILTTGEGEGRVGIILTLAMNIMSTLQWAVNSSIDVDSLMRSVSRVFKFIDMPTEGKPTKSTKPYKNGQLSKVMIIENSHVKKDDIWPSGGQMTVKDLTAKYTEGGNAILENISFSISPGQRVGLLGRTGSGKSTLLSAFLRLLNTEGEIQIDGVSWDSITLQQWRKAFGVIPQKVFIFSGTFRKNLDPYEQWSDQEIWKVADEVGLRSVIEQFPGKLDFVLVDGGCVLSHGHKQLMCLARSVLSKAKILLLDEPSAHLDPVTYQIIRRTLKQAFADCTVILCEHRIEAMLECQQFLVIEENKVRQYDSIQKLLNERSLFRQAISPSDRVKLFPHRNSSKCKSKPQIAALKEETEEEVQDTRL

The source of these data is PMC5453640 (Journal of medicinal chemistry, 2017).

“Also recorded” adds a separate entry of the source.

T1 sequence (P13569 whole entry): as above

Take `CCN(CC)c1nc(Nc2cccc(C(=O)O)c2)nc(OC(C(F)(F)F)C(F)(F)F)n1` [6a]: in data set [1], the “CFTR activation potency of synthesized analogs, comparison in words” value is on record as “comparable or slightly better potency than non-substituted aniline (1)”.
Same read-out and setting: next, `CCN(CC)c1nc(Nc2cccc(F)c2)nc(OC(C(F)(F)F)C(F)(F)F)n1` [6b]: “comparable or slightly better potency than non-substituted aniline (1)”; `CCN(CC)c1nc(Nc2cccc(Cl)c2)nc(OC(C(F)(F)F)C(F)(F)F)n1` [6c]: “significantly reduced potency”.
Still for that read-out and setting: as for `CCN(CC)c1nc(Nc2cccc([N+](=O)[O-])c2)nc(OC(C(F)(F)F)C(F)(F)F)n1` [6d], the entry is “comparable or slightly better potency than non-substituted aniline (1)”.
As to `CCN(CC)c1nc(Nc2ccc3cn[nH]c3c2)nc(OC(C(F)(F)F)C(F)(F)F)n1` [6h], in data set [1], the “CFTR activation potency of synthesized analogs, comparison in words” value is reported as “less potent than 1”. The “fold more potent than regioisomer 6i” value in data set [1] (EC50 ratio, Chart 2) is ~ 3 fold.
As to `CCN(CC)c1nc(Nc2ccc3[nH]ncc3c2)nc(OC(C(F)(F)F)C(F)(F)F)n1` [6i], the “CFTR activation potency of synthesized analogs, comparison in words” value in data set [1] is “less potent than 1”.
Take `CCN(CC)c1nc(Nc2ccc3ncoc3c2)nc(OC(C(F)(F)F)C(F)(F)F)n1` [6j]: in data set [1], the “CFTR activation potency of synthesized analogs, comparison in words” value was “greater potency than 1”.
Turning to `CCN(CC)c1nc(Nc2ccc3ncsc3c2)nc(OC(C(F)(F)F)C(F)(F)F)n1` [6k], the “extent of CFTR activation (short-circuit current)” value in data set [2] was “full CFTR activation”. In addition, the “inhibition or activation of CaCC in TMEM16A-expressing FRT cells” value in data set [3] is on record as “neither inhibited nor activated”. In data set [1], the “CFTR activation potency of synthesized analogs, comparison in words” value is “significantly greater potency than 1”. The “fold increase in potency over benzoxazole 6j” value in [1] (EC50 ratio, Chart 2) is ~ 3 fold. Besides, the “elevation of cellular cAMP” value in data set [4] is “did not elevate cellular cAMP”. The “inhibition or activation of CaCC in HT-29 cells” value in [5] is “neither inhibited nor activated”. For the same compound, in [6], the “cytotoxicity (Alamar Blue)” value was “did not produce significant toxicity”.
On to `CNc1nc(Nc2ccc(C(C)=O)cc2)nc(OC(C(F)(F)F)C(F)(F)F)n1` [K001], for which, in [1], the “CFTR activation potency of commercial analogs, SAR summary in words” value is “reduced activity”.
For the compound `COc1nc(Nc2ccc([N+](=O)[O-])cc2)nc(OC)n1` [K023], the “CFTR activation potency of commercial analogs, SAR summary in words” value in [1] is reported as “greatly reduced potency”.
The same measure, in the same setting: next, `CC(C)(C)Nc1nc(Nc2ccc(OC(F)(F)Cl)cc2)nc(OCC(F)(F)F)n1` [K029]: “reduced potency”; `CNc1nc(Nc2ccc([N+](=O)[O-])cc2)nc(OCC(F)(F)C(F)F)n1` [K032]: “best potency”; `CCC(C)Nc1nc(Nc2ccc([N+](=O)[O-])cc2)nc(OC(C(F)(F)F)C(F)(F)F)n1` (stereo not drawn) [K056]: “reduced potency”.
Take `C=CCNc1nc(Nc2cccc([N+](=O)[O-])c2)nc(OC(C(F)(F)F)C(F)(F)F)n1` [K059]: the “CFTR activation potency of commercial analogs, SAR summary in words” value in [1] is “best potency”.
Turning to `FC(F)(F)COc1nc(Nc2ccc(OC(F)(F)F)cc2)nc(NC2CC2)n1` [K079], in [1], the “CFTR activation potency of commercial analogs, SAR summary in words” value was “reduced activity”.
As to `CCN(CC)c1nc(Nc2ccccc2)nc(OC(C(F)(F)F)C(F)(F)F)n1` [compound 1, N,N-Diethyl-6-[(1,1,1,3,3,3-hexafluoropropan-2-yl)oxy]-N′-phenyl-1,3,5-triazine-2,4-diamine], in data set [1], the “CFTR activation potency of synthesized analogs, comparison in words” value is recorded as “more potent than tetrafluoropropanol (7a)” and the “CFTR activation potency of commercial analogs, SAR summary in words” value is reported as “best potency”. The “metabolic stability in hepatic microsomes, in words” value in [7] is “metabolized rapidly”. Moreover, the “tear fluid secretion after topical delivery” value in [8] is on record as “increased tear fluid secretion in mice; also recorded: increased tear fluid secretion after topical delivery”.
Take `CNc1nc(Nc2ccccc2)nc(OCC(F)(F)C(F)F)n1` [compound 12, N-Methyl-N′-phenyl-6-(2,2,3,3-tetrafluoropropoxy)-1,3,5-triazine-2,4-diamine]: in data set [2], the “extent of CFTR activation (short-circuit current)” value was “fully activated CFTR chloride conductance; also recorded: full CFTR activation”. In [9], the “effect on tear volume in CF mice” value was “without effect; also recorded: did not increase tear volume”. In addition, the “duration of sustained in vivo efficacy in increasing tear volume” value in [10] (mice, dose not given) is “at least 8 h”. The “time over which tear volume returned to baseline” value in data set [10] (wild-type mice, single topical dose 100 μM (250 pmol)) was 12 to 24 h. In [10] (wild-type mice, single topical dose 100 μM (250 pmol) in 2.5 μL), the “duration of sustained increase in tear volume” value is 8 h. For the same compound, in [10] (wild-type mice, single topical dose down to 25 pmol), the “duration of sustained effect on tear volume” value stood at 8 h. In data set [10] (wild-type mice, single topical doses down to 25 pmol), the “time of maximal tear volume” value fell in the range of 1 to 3 h. Moreover, the “inhibition or activation of CaCC in TMEM16A-expressing FRT cells” value in data set [3] is given as “neither inhibited nor activated”. In data set [1] (EC50 ratio, Chart 3), the “fold better EC50 than diethylamine analog 6a” value is reported as ~ 50 fold and the “fold more potent than hexafluoropropanol analog 11” value is ~ 3 fold. Besides, the “increase of cytoplasmic calcium” value in [11] was “without causing cAMP or calcium elevation”. The “elevation of cellular cAMP” value in data set [4] is on record as “without causing cAMP or calcium elevation; also recorded: did not elevate cellular cAMP”. Besides, the “CFTR activation in HBE cells after forskolin” value in data set [12] (0.1 μM compound, after 100 nM forskolin) was “fully activated CFTR”. Further, in data set [12] (absence of basal CFTR phosphorylation produced by forskolin), the “CFTR activation in HBE cells without forskolin” value is recorded as “did not activate CFTR”. In [5], the “inhibition or activation of CaCC in HT-29 cells” value is “neither inhibited nor activated”. Besides, the “cytotoxicity (Alamar Blue)” value in data set [6] is “did not produce significant toxicity”.
